Data taken from paper PMC4145829 (Drug Design, Development and Therapy, 2014).
Entries after “also recorded” stand apart in the source; their conditions may differ. One block for each molecule: values may come before it.

Legend:
zebrafish embryos = test: Zebrafish toxicity assay; type: in vivo; settings: for gross morphological changes (in words): zebrafish larvae, exposure to 96 hours
Summary of the method: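 Wild-type embryos at 24 hpf, bath-exposed in distilled water (pH 6.8–8) at 28°C with solutions renewed every 24 h. Naïve and 0.1% DMSO vehicle controls were included. Five concentrations, spacing factor 2, within solubility limits; 12 embryos per concentration per replicate; three independent experiments. Toxicity scored at 48 and 96 hpf; NOEC/LOEC derived experimentally; LC50 from pooled mortality via sigmoidal fit.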

[1] = system: subintestinal vessels (SIVs) of zebrafish embryos; test: Zebrafish subintestinal vessel angiogenesis assay; type: in vivo; settings: for effect on SIV angiogenesis (in words): zebrafish embryos
[2] = system: chick chorioallantoic membrane; settings: cited from earlier work
patients = settings: cited from earlier work; for Associated clinical toxicities: Table 1
[3] = system: human primary endothelial cells; settings: cited from earlier work
[4] = Compound precipitation in the test medium; type: physicochemical; settings: test medium of the zebrafish assays (distilled water, 0.1% DMSO)
[5] = system: mouse dorsal air sac model; settings: cited from earlier work
VEGFR = settings: read-out: VEGFR inhibition IC50; biochemical assays; cited from earlier work
[6] = concentration not given, 96 hpf
[7] = patients enrolled in clinical trial

Molecule: CNC(=O)c1cc(Oc2ccc(NC(=O)Nc3ccc(Cl)c(C(F)(F)F)c3)cc2)ccn1 [Sorafenib]
gross morphological changes (in words) (zebrafish embryos): nonprogressive pericardial edema in all the embryos subjected to treatment (ie, 36/36)
concentration giving complete regression of SIVs ([1]; 96 hpf): < 1 µM
effect on SIV angiogenesis (in words) ([1]; 96 hpf): complete inhibition of SIV angiogenesis
concentration with significant angiogenesis inhibition in the in vivo CAM assay [2]: 1 to 3 µM
Associated clinical toxicities (patients): Cardiotoxicity

Molecule: Cc1ccc(C(=O)Nc2ccc(S(=O)(=O)O)c3cc(S(=O)(=O)O)cc(S(=O)(=O)O)c23)cc1NC(=O)c1cccc(NC(=O)Nc2cccc(C(=O)Nc3cc(C(=O)Nc4ccc(S(=O)(=O)O)c5cc(S(=O)(=O)O)cc(S(=O)(=O)O)c45)ccc3C)c2)c1 [Suramin]
effective anti-angiogenic concentration range (in words) [3]: effective at micromolar concentrations
LC50 fold higher than the other multikinase inhibitors (zebrafish embryos; 96 hpf): about 200 fold
gross morphological changes (in words) (zebrafish embryos): multiple sub-lethal toxicities like yolk-sac edema, nonprogressive pericardial edema, bent notochord, and jaw deformity; also recorded: multiple pathological changes like jaw deformity, pericardial edema, notochord deformity, and patchy necrosis
inhibition of vessels within the angiogenic basket [1, 6]: 45%
regression / decrease in SIV length [1, 6]: 30%
concentration inhibiting angiogenesis in the CAM assay [2]: 7 µM
fold higher concentration than VEGFR inhibitors in the CAM assay [2]: 7 fold
Associated clinical toxicities (patients): Multiple systemic toxicities
toxicities in clinical trials (patients): neutropenia, neurological dysfunction, and development of renal insufficiency

Molecule: CN1CC[C@H](c2c(O)cc(O)c3c(=O)cc(-c4ccccc4Cl)oc23)[C@H](O)C1 [Flavopiridol]
effective anti-angiogenic concentration range (in words) [3]: effective at micromolar concentrations
gross morphological changes (in words) (zebrafish embryos): multiple sub-lethal toxicities like yolk-sac edema, nonprogressive pericardial edema, bent notochord, and jaw deformity; also recorded: Widespread tissue necrosis; also recorded: multiple pathological changes like jaw deformity, pericardial edema, notochord deformity, and patchy necrosis
decrease in the number of SIVs ([1]; 2 μM, 96 hpf): 72%
regression in SIV length ([1]; 2 μM, 96 hpf): 38%
effect on SIV length and basket (in words) ([1]; 2 μM, lectin staining at 72 hpf, Figure 2C): Partial regression of SIVs
Associated clinical toxicities (patients): Multiple systemic toxicities
toxicities in clinical trials (patients): tumor lysis syndrome and febrile neutropenia

concentration beyond which the compound precipitated [4]: > 1 µM
Molecule: C#Cc1cccc(Nc2ncnc3cc(OCCOC)c(OCCOC)cc23)c1 [Erlotinib]
decrease in the number of SIVs within the basket ([1]; 1 μM, 96 hpf): no effect
regression in SIV length ([1]; 1 μM, 96 hpf): 10%
effect on SIV angiogenesis (in words) ([1]; 96 hpf): Angiogenesis inhibition was not demonstrated
Associated clinical toxicities (patients): Multiple systemic toxicities

Molecule: CO[C@@H]1[C@H](OC(=O)NC(=O)CCl)CC[C@]2(CO2)[C@H]1[C@@]1(C)O[C@@H]1CC=C(C)C [TNP-470]
gross morphological changes (in words) (zebrafish embryos): abnormal notochord morphology
regression / decrease in SIV length [1, 6]: 20%–30%
effect on SIV angiogenesis (in words) ([1]; 96 hpf): formation of aberrant SIV extensions
toxicity limiting effectiveness [5]: severe weight loss
concentration inhibiting angiogenesis in the CAM assay [2]: 100 to 125 µM
fold higher concentration than VEGFR inhibitors in the CAM assay [2]: 100 fold

Molecule: O=C1CCC(N2C(=O)c3ccccc3C2=O)C(=O)N1 (stereo not shown) [Thalidomide]
effective anti-angiogenic concentration range (in words) [3]: effective at micromolar concentrations
absence of fin development (zebrafish embryos; Figure S3): 100%
concentration with reduction of otolith size and altered fin development (zebrafish embryos; zebrafish embryos): > 300 µM
gross morphological changes (in words) (zebrafish embryos): did not result in gross morphological changes with respect to notochord development and development of cardiac edema
regression / decrease in SIV length [1, 6]: 20%–30%
anti-angiogenic effect in the CAM assay (in words) [2]: does not exhibit anti-angiogenic effects
Associated clinical toxicities (patients): Teratogenic

Molecule: CCN(CC)CCNC(=O)c1c(C)[nH]c(/C=C2\C(=O)Nc3ccc(F)cc32)c1C [Sunitinib]
Associated clinical toxicities (patients): Cardiotoxicity
patients with congestive cardiac failure (patients; [7]): 11%
patients with decrease in left ventricular ejection fraction (patients; [7]): 28%

Molecule: Cc1cc(C)c(/C=C2\C(=O)Nc3ccccc32)[nH]1 [SU5416]
gross morphological changes (in words) (zebrafish embryos): multiple gross morphological abnormalities like yolk-sac edema, shortened body axis, bent notochord, jaw deformity, blood pooling, and un-inflated swim bladder
decrease in the number of SIVs within the basket ([1]; 1 μM, 96 hpf): 85%
regression in SIV length ([1]; 1 μM, 96 hpf): 38%
effect on SIV angiogenesis (in words) ([1]; 96 hpf): incomplete SIV regression
Associated clinical toxicities (patients): Multiple systemic toxicities

Molecule: Cc1ccc(Nc2nccc(N(C)c3ccc4c(C)n(C)nc4c3)n2)cc1S(N)(=O)=O [Pazopanib]
Associated clinical toxicities (patients): Cardiotoxicity

Molecule: COc1cc2nccc(Oc3ccc(NC(=O)Nc4cc(C)on4)c(Cl)c3)c2cc1OC [Tivozanib]
concentration giving complete regression in SIVs ([1]; 96 hpf): 5 nM
improvement of progression-free survival (patients; patients with renal cell carcinoma): ~12 months

Molecule: COc1cc2nccc(Oc3ccc(NC(=O)C4(C(=O)Nc5ccc(F)cc5)CC4)cc3)c2cc1OC [Cabozantinib]
Associated clinical toxicities (patients): Multiple systemic toxicities

Molecule: COc1ccc(/C=C\c2cc(OC)c(OC)c(OC)c2)cc1O [Combretastatin]
gross morphological changes (in words) (zebrafish embryos): coagulation of zebrafish embryos
effect on SIV angiogenesis (in words) ([1]; 96 hpf): lack of anti-angiogenic activity
effect on SIV angiogenesis (in words) ([1]; 96 hpf, listed as combretastatin): Angiogenesis inhibition was not demonstrated
Associated clinical toxicities (patients): Multiple systemic toxicities

Molecule: CNC(=O)c1cc(Oc2ccc(NC(=O)Nc3ccc(Cl)c(C(F)(F)F)c3)c(F)c2)ccn1 [Regorafenib]
gross morphological changes (in words) (zebrafish embryos): nonprogressive pericardial edema in all the embryos subjected to treatment (ie, 36/36)
concentration giving complete regression of SIVs ([1]; 96 hpf): < 1 µM
effect on SIV angiogenesis (in words) ([1]; 96 hpf): complete inhibition of SIV angiogenesis
concentration with significant angiogenesis inhibition in the in vivo CAM assay [2]: 1 to 3 µM
IC50 (VEGFR): 13 to 46 nM

Molecule: Clc1ccc(Nc2nnc(Cc3ccncc3)c3ccccc23)cc1 [Vatalanib]
gross morphological changes (in words) (zebrafish embryos): multiple gross morphological abnormalities like yolk-sac edema, shortened body axis, bent notochord, jaw deformity, blood pooling, and un-inflated swim bladder
Associated clinical toxicities (patients): Multiple systemic toxicities

Molecule: COc1cc2c(Nc3ccc(Br)cc3F)ncnc2cc1OCC1CCN(C)CC1 [Vandetanib]
effect on SIV angiogenesis (in words) ([1]; 96 hpf): incomplete SIV regression
Associated clinical toxicities (patients): Cardiotoxicity

Molecule: Bevacizumab
gross morphological changes (in words) (zebrafish embryos): did not elicit dose-dependent toxicity or a consistent pathological phenotype
effect on SIV angiogenesis (in words) ([1]; 96 hpf): extremely variable results; also recorded: Angiogenesis inhibition was not demonstrated
